Measured values reported in ChEMBL document CHEMBL4814057, “4-4-(Anilinomethyl)-3-[4-(trifluoromethyl)phenyl]-1H-pyrazol-1-ylbenzoic acid derivatives as potent anti-gram-positive bacterial agents” (Eur J Med Chem, 2021).
Values after ≈ are worked out from the molar mass of the structure shown. Active and inactive are the calls of the source. The rule behind the calls is not given here.

Columns and labels:
[1] = tested on: Enterococcus faecalis; experiment: Antimicrobial activity against vancomycin-susceptible Enterococcus faecalis ATCC 29212 assessed as bacterial growth inhibitions by CLSI protocol based microdilution method
[2] = tested on: Staphylococcus aureus; experiment: Inhibition of protein synthesis in Staphylococcus aureus ATCC 29213 at 4 times MIC measured by liquid scintillation counter; format: functional
[3] = tested on: Enterococcus faecalis; experiment: Antibiofilm activity against Enterococcus faecalis ATCC 29212 assessed as inhibition of biofilm formation at 0.5 times MIC after 24 hrs by crystal violet staining based assay relative to control
[4] = tested on: Staphylococcus aureus; experiment: Antimicrobial activity against methicillin-sensitive Staphylococcus aureus ATCC 29213 by CLSI-based broth microdilution assay; format: functional
[5] = Toxicity in CD1 mouse assessed as effect on alkaline phosphatase level in blood at 50 mg/kg, ip administered as single dose measured after 24 hrs; format: organism-based; conditions: in vivo
How it was run: (§1)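 Male CD-1 mice, 8 weeks, 32–37 g, n = 10 per dose. Single IP injection at 5, 20 or 50 mg/kg in 0.9% saline, filter-sterilized; saline vehicle group. Blood taken by cardiac puncture 24 h later. 14 plasma markers measured on a chemistry panel, reported as mean ± SE. Toxicity judged by significance versus controls, normal ranges, dose-dependence and consistency across organ markers.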

[6] = tested on: Staphylococcus aureus; experiment: Antimicrobial activity against methicillin-resistant Staphylococcus aureus ATCC 33592 assessed as bacterial growth inhibitions by CLSI protocol based microdilution method; format: functional
[7] = tested on: Enterococcus faecium; experiment: Antimicrobial activity against vancomycin-resistant Enterococcus faecium clinical isolate 1091282 by CLSI-based broth microdilution assay; format: functional
[8] = tested on: Staphylococcus aureus; experiment: Antimicrobial activity against methicillin-resistant Staphylococcus aureus ATCC 700699 assessed as bacterial growth inhibitions by CLSI protocol based microdilution method; format: functional
[9] = tested on: Staphylococcus aureus; experiment: Antibiofilm activity against Staphylococcus aureus UAMS-1 assessed as destruction catheter-associated biofilm formation measured after 48 hrs (reference value: 1.53 x 10^8); format: functional
How it was run: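 Plasma-coated catheters colonised for 24 h at 37 °C with gentle shaking, starting from ~1 × 10^7 CFU of MSSA UAMS-1 in biofilm medium (TSB plus glucose and NaCl). […] Medium renewed at 24 h. Catheters (n = 3) sonicated at 48 h and plated on TSA for CFU per catheter.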

[10] = tested on: Staphylococcus aureus; experiment: Antibiofilm activity against Staphylococcus aureus ATCC 25923 assessed as destruction of biofilm formation at 0.5 times MIC after 24 hrs by crystal violet staining based assay relative to control; format: functional, organism-based
How it was run: (§2)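 Overnight culture brought to 0.5 McFarland in PBS, diluted 1:100 in CAMHB with 1% glucose. Inhibition: cells plus compound (in DMSO) at 2x, 1x, 0.5xMIC, 24 h at 35 °C, triplicate. Destruction: 24 h biofilm grown without drug, washed, fresh medium with compound, further 24 h. Then washed, dried, 0.1% crystal violet, solubilized in 33% acetic acid, OD 620 nm. Controls are DMSO-only and broth-only wells.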

[11] = tested on: Staphylococcus aureus; experiment: Antimicrobial activity against Staphylococcus aureus ATCC 29213 assessed as inhibition of cell wall synthesis at 2 times MIC measured by liquid scintillation counter; format: functional
How it was run: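 Early-exponential cells resuspended in M9 minimal medium, drug (40x stock) in triplicate, 30 min pre-incubation at 37 °C. [14C]N-acetylglucosamine 0.4 µCi/reaction for 45 min at 37 °C. Stopped with 8% SDS, heated 95 °C 30 min, spotted on nitrocellulose, washed with 0.1% SDS, then scintillation counted.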

[12] = tested on: Enterococcus faecalis; experiment: Antibiofilm activity against Enterococcus faecalis ATCC 29212 assessed as inhibition of biofilm formation at 0.5 times MIC after 24 hrs by crystal violet staining based assay relative to control; format: functional; design: scale not given: the % may be the effect or the level left
How it was run: as §2

[13] = tested on: Staphylococcus aureus; experiment: Antibacterial activity against methicillin resistant Staphylococcus aureus ATCC 700699 persisters assessed as reduction in viability at 4 times MIC measured within 4 hrs by colony counting method; format: functional; conditions: time hrs <=4
How it was run: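 Stationary-phase S. aureus from overnight CAMHB culture (35 °C, 200 rpm), washed thrice in PBS, diluted to ~5 × 10^8 CFU/ml. Incubated with antibiotic at 35 °C, 200 rpm. Aliquots taken at set times, washed, serially diluted in PBS, drop-plated (6 × 6) on TSA with 5% sheep blood. Colonies counted after 18–20 h at 35 °C. Triplicates.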

[14] = tested on: Staphylococcus aureus; experiment: Antimicrobial activity against methicillin-resistant Staphylococcus aureus ATCC 33591 assessed as bacterial growth inhibitions by CLSI protocol based microdilution method; format: functional
[15] = tested on: Enterococcus faecium; experiment: Antimicrobial activity against vancomycin-resistant Enterococcus faecium clinical isolate 1094112 by CLSI-based broth microdilution assay; format: functional
[16] = Toxicity in CD1 mouse assessed as effect on blood urea nitrogen level at 50 mg/kg, ip administered as single dose measured after 24 hrs; format: organism-based; conditions: in vivo
How it was run: as §1

[17] = tested on: Staphylococcus aureus; experiment: Inhibition of DNA synthesis in Staphylococcus aureus ATCC 29213 at 0.25 times MIC measured by liquid scintillation counter; format: functional
How it was run: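 Early-exponential cells in CAMHB added to drug (40x stock) in triplicate, with a no-drug control. After 30 min pre-incubation at room temperature, [3H]thymidine 3.0 µCi/tube (DNA) or [3H]uridine 0.5 µCi/tube (RNA) added for 30 min at room temperature. Stopped with cold TCA, precipitate filtered and washed, then scintillation counted.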

[18] = Selectivity index, ratio of IC50 for cytotoxicity against human HEK-293T cells to MIC of antimicrobial activity against methicillin-susceptible Staphylococcus aureus ATCC 25923; format: toxicity, cell-based; conditions: read-out: Selectivity Index
[19] = Toxicity in CD1 mouse assessed as effect on globulin level at 50 mg/kg, ip administered as single dose measured after 24 hrs; format: organism-based; conditions: in vivo
How it was run: as §1

[20] = tested on: Enterococcus faecalis; experiment: Antibiofilm activity against Enterococcus faecalis ATCC 29212 assessed as destruction of biofilm formation at 1 times MIC after 24 hrs by crystal violet staining based assay relative to control; format: functional
How it was run: as §2

[21] = Toxicity in CD1 mouse assessed as effect on kidney 50 mg/kg, ip administered as single dose measured after 24 hrs by TUNEL assay; format: organism-based; conditions: in vivo
How it was run: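 Male CD-1 mice, single IP 50 mg/kg in saline; saline control. Acetaminophen 300 mg/kg and cisplatin 20 mg/kg IP as positive controls. At 24 h, liver and kidney paraffin-embedded, 5-µm sections, TUNEL stained with DAPI counterstain, imaged by fluorescence microscopy.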

[22] = Toxicity in CD1 mouse assessed as effect on pancreatic amylase level at 50 mg/kg, ip administered as single dose measured after 24 hrs; format: organism-based; conditions: in vivo
How it was run: as §1

[23] = tested on: Enterococcus faecium; experiment: Antimicrobial activity against vancomycin-resistant Enterococcus faecium clinical isolate 1091563 by CLSI-based broth microdilution assay; format: functional
[24] = tested on: Enterococcus faecalis; experiment: Antibiofilm activity against Enterococcus faecalis ATCC 29212 assessed as inhibition of biofilm formation at 2 times MIC after 24 hrs by crystal violet staining based assay relative to control; format: functional; design: scale not given: the % may be the effect or the level left
How it was run: as §2

[25] = tested on: Enterococcus faecium; experiment: Antimicrobial activity against vancomycin-resistant Enterococcus faecium clinical isolate 1100440 by CLSI-based broth microdilution assay; format: functional
[26] = tested on: Bacillus subtilis; experiment: Antimicrobial activity against Bacillus subtilis ATCC 6623 assessed as bacterial growth inhibitions by CLSI protocol based microdilution method; format: functional
How it was run: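 Broth microdilution starting at 50 µg/ml with 2-fold serial dilutions; run in triplicate.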

Structure (SMILES): O=C(O)c1ccc(-n2cc(CNc3cc(F)cc(C(F)(F)F)c3)c(-c3ccc(C(F)(F)F)cc3)n2)cc1
- MIC [1]: 1.56 µg/mL (≈ 2.98 µM)
- inhibition [2]: 100%
- inhibition [3]: Active
- MIC [4]: 2 µg/mL (≈ 3.82 µM)
- Activity [5]: Non-Toxic
- MIC [6]: 0.78 µg/mL (≈ 1.49 µM)
- MIC [7]: 2 µg/mL (≈ 3.82 µM)
- MIC [8]: 0.78 µg/mL (≈ 1.49 µM)
- Activity [9]: 4.74 10^5CFU
- Activity [10]: inactive
- inhibition (INH) [11]: 39.5%
- Activity [12]: 75%
- Activity [13]: 2 log10CFU/ml
- MIC [14]: 0.39 µg/mL (≈ 0.745 µM)
- MIC [15]: 4 µg/mL (≈ 7.64 µM)
- Activity [16]: Non-Toxic
- inhibition (INH) [17]: 44%
- selectivity ratio [18]: 13
- Activity [19]: Non-Toxic
- Activity [20]: 75%
- Activity [21]: Non-Toxic
- Activity [22]: Non-Toxic
- MIC [23]: 4 µg/mL (≈ 7.64 µM)
- Activity [24]: 90%
- MIC [25]: 4 µg/mL (≈ 7.64 µM)
- MIC [26]: 0.78 µg/mL (≈ 1.49 µM)
